In article PMC11557630 (Targeted Oncology, 2024):

Columns and labels:
[1] = test system: PARP inhibitor-resistant ovarian cancer; conditions: adavosertib monotherapy arm; cited from earlier work
cell kill activity = conditions: preclinically determined; no reference given; cited from earlier work
[2] = test system: patients with refractory solid tumors; test: Safety and tolerability; type: in vivo, human; conditions: for Patients with AEs causally related to adavosertib: 12 patients
Summary of the method: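 Open-label, multicenter escalation: oral adavosertib 175 mg twice daily on a 3-days-on/4-days-off schedule, plus continuous oral olaparib 200 mg twice daily, in 21-day cycles. DLTs were recorded in cycle 1, a window extendable up to 2 weeks after drug-related delays; DLT-evaluable patients received >75% of planned doses. AEs were graded by CTCAE v4.03 via examination, vital signs and laboratory tests.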

[3] = test system: patients with relapsed extensive-stage SCLC; test: Safety and tolerability; type: in vivo, human; conditions: part B SCLC cohort
Summary of the method: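 Oral adavosertib 200 mg once daily on days 1–3 and 8–10 of a 21-day cycle, plus continuous oral olaparib 200 mg twice daily. AEs were graded by CTCAE v4.03 and assessed by physical examination, vital signs (blood pressure, pulse, body temperature) and laboratory parameters, from enrollment through post-treatment follow-up. Safety data were summarized descriptively.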

[4] = Plasma pharmacokinetics of adavosertib and olaparib, part A; type: in vivo, human
[5] = in combination with olaparib, cohort 4.2
[6] = in combination with olaparib, cohort 7.4
[7] = with adavosertib 175 mg bid vs olaparib alone

In the case of C=CCn1c(=O)c2cnc(Nc3ccc(N4CCN(C)CC4)cc3)nc2n1-c1cccc(C(C)(C)O)n1 [adavosertib], the Clinical benefit rate [1] is given as 63%, the “Target adavosertib plasma concentration range for cell kill activity” value (cell kill activity) is given as 0.5 to 1 µM and the “Patients with an AE leading to dose reduction of adavosertib” value ([2]; cohort 4.2, five patients) is given as 35.7%. The “Patients with an AE leading to dose interruption of adavosertib” value ([2]; cohort 4.2, seven patients) was 50.0%, the “Patients with an AE leading to dose interruption of adavosertib” value ([2]; cohort 7.4, five patients) was 38.5% and the “Patients with an AE leading to dose reduction of adavosertib” value ([2]; cohort 7.4, three patients) was 23.1%. The “MTD for adavosertib bid” value ([2]; days 1–3, 8–10/21-day cycle, plus continuous olaparib 200 mg bid (cohort 4.2)) was 175 mg, the “Anemia causally related to adavosertib” value [2, 5] was 35.7% and the “Decreased appetite causally related to adavosertib” value [2, 5] was 50.0%. The “Diarrhea causally related to adavosertib” value [2, 5] was 50.0%, the “Fatigue causally related to adavosertib” value [2, 5] was 64.3% and the “Nausea causally related to adavosertib” value [2, 5] was 50.0%. The “Patients with AEs causally related to adavosertib” value [2, 5] was 85.7%, the “Patients with serious AEs causally related to adavosertib” value ([2]; in combination with olaparib, cohort 4.2, three patients) was 21.4% and the “Anemia causally related to adavosertib” value [2, 6] was 38.5%. The “Decreased appetite causally related to adavosertib” value [2, 6] was 30.8%, the “Diarrhea causally related to adavosertib” value [2, 6] was 38.5% and the “Fatigue causally related to adavosertib” value [2, 6] was 15.4%. The “Nausea causally related to adavosertib” value [2, 6] was 23.1%, the “Patients with AEs causally related to adavosertib” value [2, 6] was 92.3% and the “Patients with serious AEs causally related to adavosertib” value ([2]; in combination with olaparib, cohort 7.4, one patient (dizziness)) was 7.7%. For the same compound, the “Patients with CTCAE grade ≥ 3 events causally related to adavosertib” value ([2]; in combination with olaparib, part A overall, 52 patients) was 43.7%, the “AEs with an outcome of death considered causally related to adavosertib” value ([2]; part A overall, sepsis, not a result of a DLT) was “one” and the “AEs leading to dose reductions of adavosertib” value [3] was “one”. For the same compound, the “AEs leading to interruptions of adavosertib” value [3] was “three”.
With O=C(c1cc(Cc2n[nH]c(=O)c3ccccc23)ccc1F)N1CCN(C(=O)C2CC2)CC1 [olaparib, reference compound] the “Ratio of olaparib plus adavosertib to olaparib alone for AUC0–10 and/or Cmax” value ([4]; in some patients (high outliers)) was “exceeded 2”, the “Difference between exposure to olaparib in the presence of adavosertib and to olaparib alone” value ([4]; part A) was “no statistically significant difference” and the “Olaparib Cmin,ss compared with the IC95 in preclinical studies” value ([4]; part A, Supplementary Fig. 3) was “comparable”. For the same compound, the “Increase in olaparib AUC0–10” value [4, 7] was 33%, the “Increase in olaparib Cmax” value [4, 7] was 18% and the “Patients with an AE leading to dose interruption of olaparib” value ([2]; cohort 4.2, nine patients) was 64.3%. The “Patients with an AE leading to dose reduction of olaparib” value ([2]; cohort 4.2, three patients) was 21.4%, the “Patients with an AE leading to dose interruption of olaparib” value ([2]; cohort 7.4, eight patients) was 61.5% and the “Patients with an AE leading to dose reduction of olaparib” value ([2]; cohort 7.4, three patients) was 23.1%. The “AEs leading to interruptions of olaparib” value [3] was “five”.
